Data from ChEMBL document CHEMBL3124772, “Design, synthesis, and evaluation of conformationally restricted acetanilides as potent and selective β3 adrenergic receptor agonists for the treatment of overactive bladder” (J Med Chem, 2014).

Experiments:
[1] = molecular target: T1, Beta-3 adrenergic receptor (Homo sapiens, UniProt P13945); assay: Agonist activity at human beta-3 adrenergic receptor expressed in CHO cells assessed as increase in intracellular cAMP accumulation after 30 mins by time-resolved fluorescence assay; assay type: functional, cell-based
Outline: (§1)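 CHO cells stably transfected with cloned β3-AR, harvested after 3 days subculture with enzyme-free dissociation, 6000 cells in HBSS with 5 mM HEPES, 0.1% BSA and 0.6 mM IBMX. Ligand at 10⁻¹⁰ to 10⁻⁵ M final, 30 min room temperature with labeled cAMP antibody; LANCE TR-FRET read after 1 h detection, cAMP from standard curve.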

[2] = Intrinsic clearance in rat liver microsomes; assay type: ADME; conditions: read-out: CLH
[3] = Oral bioavailability in Sprague-Dawley rat at 2 mg/kg; assay type: ADME, organism-based; conditions: in vivo
[4] = molecular target: Beta-2 adrenergic receptor (Homo sapiens, UniProt P07550); assay: Displacement of [125I]-cyanopindolol from recombinant human beta-2 adrenergic receptor expressed in CHO cell membranes after 1 hr by scintillation counting analysis
Chain of Beta-2 adrenergic receptor (P07550 whole entry): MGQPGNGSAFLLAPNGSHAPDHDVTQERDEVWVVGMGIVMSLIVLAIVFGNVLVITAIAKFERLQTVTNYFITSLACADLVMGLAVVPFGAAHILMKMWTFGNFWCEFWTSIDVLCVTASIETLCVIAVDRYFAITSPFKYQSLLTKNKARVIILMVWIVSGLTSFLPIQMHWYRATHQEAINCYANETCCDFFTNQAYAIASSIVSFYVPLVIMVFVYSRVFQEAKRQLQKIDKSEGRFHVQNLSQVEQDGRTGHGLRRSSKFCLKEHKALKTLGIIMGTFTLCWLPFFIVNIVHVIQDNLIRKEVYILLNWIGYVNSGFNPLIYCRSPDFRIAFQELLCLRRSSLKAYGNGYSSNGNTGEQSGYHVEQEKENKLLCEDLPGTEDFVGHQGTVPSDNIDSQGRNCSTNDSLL

[5] = molecular target: Beta-3 adrenergic receptor (Canis lupus familiaris) (UniProt O02662); assay: Agonist activity at dog beta-3 adrenergic receptor expressed in CHO cells assessed as increase in intracellular cAMP accumulation at 10^-10 to 10^-5 M after 30 mins by time-resolved fluorescence assay relative to R-(-)isoproterenol; assay type: functional, cell-based; outline: as §1
[6] = Plasma clearance in Beagle dog at 1 mg/kg, iv and 2 mg/kg, po; assay type: ADME, organism-based, Canis lupus familiaris
Plasma [7] = assay: Unbound plasma concentration in acetic acid-induced Sprague-Dawley rat bladder hyperactivity model at 10 mg/kg, iv administered as 1 to 2 hrs infusion; assay type: ADME, organism-based; design: dose 10 mg/kg, route intravenous; conditions: in vivo
[8] = molecular target: Beta-3 adrenergic receptor (Rattus norvegicus) (UniProt P26255); assay: Agonist activity at rat beta-3 adrenergic receptor expressed in CHO cells assessed as increase in intracellular cAMP accumulation at 10^-10 to 10^-5 M after 30 mins by time-resolved fluorescence assay relative to R-(-)isoproterenol; assay type: functional, cell-based; outline: as §1
[9] = molecular target: T1, Beta-3 adrenergic receptor; assay: Agonist activity at human beta-3 adrenergic receptor expressed in CHO cells assessed as increase in intracellular cAMP accumulation at 10^-10 to 10^-5 M after 30 mins by time-resolved fluorescence assay relative to R-(-)isoproterenol; assay type: functional, cell-based; outline: as §1
[10] = Lipophilicity, log D of the compound at pH 7.3; assay type: physicochemical; conditions: buffer
Plasma [11] = assay: Unbound plasma concentration in acetic acid-induced Sprague-Dawley rat bladder hyperactivity model at 1 mg/kg, iv administered as 1 to 2 hrs infusion; assay type: ADME, organism-based; design: dose 1 mg/kg, route intravenous; conditions: in vivo
Rattus norvegicus [12] = assay: Reduction of micturition pressure at 1.2 uM unbound plasma level in acetic acid-induced Sprague-Dawley rat bladder hyperactivity model at 10 mg/kg, iv administered as 1 to 2 hrs infusion relative to vehicle-treated control; assay type: functional; design: scale not given: the % may be the effect or the level left
[13] = Plasma clearance in Sprague-Dawley rat at 1 mg/kg, iv and 2 mg/kg, po; assay type: ADME, organism-based
Cytochrome P450 2C9 = Cytochrome P450 2C9 (Homo sapiens, UniProt P11712); assay: Inhibition of CYP2C9 in human liver microsomes assessed as diclofenac alpha'-hydroxylation; assay type: ADME
Chain of Cytochrome P450 2C9 (P11712 whole entry): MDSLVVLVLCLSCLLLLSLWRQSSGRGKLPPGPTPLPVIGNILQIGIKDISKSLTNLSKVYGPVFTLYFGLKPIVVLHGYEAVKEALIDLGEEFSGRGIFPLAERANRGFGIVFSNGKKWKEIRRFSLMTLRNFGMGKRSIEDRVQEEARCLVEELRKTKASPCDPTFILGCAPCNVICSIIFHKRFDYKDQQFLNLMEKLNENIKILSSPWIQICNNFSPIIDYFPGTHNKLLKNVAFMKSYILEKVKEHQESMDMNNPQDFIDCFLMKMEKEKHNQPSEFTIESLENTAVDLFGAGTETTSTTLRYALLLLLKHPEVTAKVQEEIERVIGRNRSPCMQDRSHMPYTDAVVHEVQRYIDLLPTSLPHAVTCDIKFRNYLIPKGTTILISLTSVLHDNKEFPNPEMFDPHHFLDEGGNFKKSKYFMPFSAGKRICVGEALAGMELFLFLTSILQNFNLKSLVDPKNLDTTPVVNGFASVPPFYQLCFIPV

[14] = Intrinsic clearance in monkey liver microsomes; assay type: ADME, Macaca mulatta, Microsome; conditions: rhesus monkey, read-out: CLH
Cytochrome P450 3A4 = Cytochrome P450 3A4 (Homo sapiens, UniProt P08684); assay: Inhibition of CYP3A4 in human liver microsomes assessed as testosterone 6beta-hydroxylation; assay type: ADME
Cytochrome P450 2D6 = Cytochrome P450 2D6 (Homo sapiens, UniProt P10635); assay: Inhibition of CYP2D6 in human liver microsomes assessed as dextromethorphan O-demethylation; assay type: ADME
[15] = Half life in Beagle dog at 1 mg/kg, iv and 2 mg/kg, po; assay type: ADME, organism-based, Canis lupus familiaris; conditions: in vivo
[16] = Fraction unbound in rhesus monkey plasma at 1 mg/kg, iv and 2 mg/kg, po; assay type: ADME, organism-based, Macaca mulatta
[17] = molecular target: Beta-3 adrenergic receptor (Rattus norvegicus, UniProt P26255); assay: Agonist activity at rat beta-3 adrenergic receptor expressed in CHO cells assessed as increase in intracellular cAMP accumulation after 30 mins by time-resolved fluorescence assay; assay type: functional, cell-based; outline: as §1
[18] = Plasma clearance in rhesus monkey at 1 mg/kg, iv and 2 mg/kg, po; assay type: ADME, organism-based, Macaca mulatta
[19] = Oral bioavailability in Beagle dog at 2 mg/kg; assay type: ADME, organism-based, Canis lupus familiaris; conditions: in vivo
[20] = Oral bioavailability in rhesus monkey at 2 mg/kg; assay type: ADME, organism-based, Macaca mulatta; conditions: in vivo
[21] = molecular target: Beta-3 adrenergic receptor (Canis lupus familiaris, UniProt O02662); assay: Agonist activity at dog beta-3 adrenergic receptor expressed in CHO cells assessed as increase in intracellular cAMP accumulation after 30 mins by time-resolved fluorescence assay; assay type: functional, cell-based; outline: as §1
[22] = Fraction unbound in Sprague-Dawley rat plasma at 1 mg/kg, iv and 2 mg/kg, po; assay type: ADME, organism-based; conditions: Sprague-Dawley, plasma
[23] = Half life in Sprague-Dawley rat at 1 mg/kg, iv and 2 mg/kg, po; assay type: ADME, organism-based; conditions: in vivo
[24] = Half life in rhesus monkey at 1 mg/kg, iv and 2 mg/kg, po; assay type: ADME, organism-based, Macaca mulatta; conditions: in vivo
[25] = molecular target: Voltage-dependent L-type calcium channel subunit alpha-1C (Homo sapiens, UniProt Q13936); assay: Displacement of [3H]-diltiazem from human CaV1.2
Chain of Voltage-dependent L-type calcium channel subunit alpha-1C (Q13936 whole entry): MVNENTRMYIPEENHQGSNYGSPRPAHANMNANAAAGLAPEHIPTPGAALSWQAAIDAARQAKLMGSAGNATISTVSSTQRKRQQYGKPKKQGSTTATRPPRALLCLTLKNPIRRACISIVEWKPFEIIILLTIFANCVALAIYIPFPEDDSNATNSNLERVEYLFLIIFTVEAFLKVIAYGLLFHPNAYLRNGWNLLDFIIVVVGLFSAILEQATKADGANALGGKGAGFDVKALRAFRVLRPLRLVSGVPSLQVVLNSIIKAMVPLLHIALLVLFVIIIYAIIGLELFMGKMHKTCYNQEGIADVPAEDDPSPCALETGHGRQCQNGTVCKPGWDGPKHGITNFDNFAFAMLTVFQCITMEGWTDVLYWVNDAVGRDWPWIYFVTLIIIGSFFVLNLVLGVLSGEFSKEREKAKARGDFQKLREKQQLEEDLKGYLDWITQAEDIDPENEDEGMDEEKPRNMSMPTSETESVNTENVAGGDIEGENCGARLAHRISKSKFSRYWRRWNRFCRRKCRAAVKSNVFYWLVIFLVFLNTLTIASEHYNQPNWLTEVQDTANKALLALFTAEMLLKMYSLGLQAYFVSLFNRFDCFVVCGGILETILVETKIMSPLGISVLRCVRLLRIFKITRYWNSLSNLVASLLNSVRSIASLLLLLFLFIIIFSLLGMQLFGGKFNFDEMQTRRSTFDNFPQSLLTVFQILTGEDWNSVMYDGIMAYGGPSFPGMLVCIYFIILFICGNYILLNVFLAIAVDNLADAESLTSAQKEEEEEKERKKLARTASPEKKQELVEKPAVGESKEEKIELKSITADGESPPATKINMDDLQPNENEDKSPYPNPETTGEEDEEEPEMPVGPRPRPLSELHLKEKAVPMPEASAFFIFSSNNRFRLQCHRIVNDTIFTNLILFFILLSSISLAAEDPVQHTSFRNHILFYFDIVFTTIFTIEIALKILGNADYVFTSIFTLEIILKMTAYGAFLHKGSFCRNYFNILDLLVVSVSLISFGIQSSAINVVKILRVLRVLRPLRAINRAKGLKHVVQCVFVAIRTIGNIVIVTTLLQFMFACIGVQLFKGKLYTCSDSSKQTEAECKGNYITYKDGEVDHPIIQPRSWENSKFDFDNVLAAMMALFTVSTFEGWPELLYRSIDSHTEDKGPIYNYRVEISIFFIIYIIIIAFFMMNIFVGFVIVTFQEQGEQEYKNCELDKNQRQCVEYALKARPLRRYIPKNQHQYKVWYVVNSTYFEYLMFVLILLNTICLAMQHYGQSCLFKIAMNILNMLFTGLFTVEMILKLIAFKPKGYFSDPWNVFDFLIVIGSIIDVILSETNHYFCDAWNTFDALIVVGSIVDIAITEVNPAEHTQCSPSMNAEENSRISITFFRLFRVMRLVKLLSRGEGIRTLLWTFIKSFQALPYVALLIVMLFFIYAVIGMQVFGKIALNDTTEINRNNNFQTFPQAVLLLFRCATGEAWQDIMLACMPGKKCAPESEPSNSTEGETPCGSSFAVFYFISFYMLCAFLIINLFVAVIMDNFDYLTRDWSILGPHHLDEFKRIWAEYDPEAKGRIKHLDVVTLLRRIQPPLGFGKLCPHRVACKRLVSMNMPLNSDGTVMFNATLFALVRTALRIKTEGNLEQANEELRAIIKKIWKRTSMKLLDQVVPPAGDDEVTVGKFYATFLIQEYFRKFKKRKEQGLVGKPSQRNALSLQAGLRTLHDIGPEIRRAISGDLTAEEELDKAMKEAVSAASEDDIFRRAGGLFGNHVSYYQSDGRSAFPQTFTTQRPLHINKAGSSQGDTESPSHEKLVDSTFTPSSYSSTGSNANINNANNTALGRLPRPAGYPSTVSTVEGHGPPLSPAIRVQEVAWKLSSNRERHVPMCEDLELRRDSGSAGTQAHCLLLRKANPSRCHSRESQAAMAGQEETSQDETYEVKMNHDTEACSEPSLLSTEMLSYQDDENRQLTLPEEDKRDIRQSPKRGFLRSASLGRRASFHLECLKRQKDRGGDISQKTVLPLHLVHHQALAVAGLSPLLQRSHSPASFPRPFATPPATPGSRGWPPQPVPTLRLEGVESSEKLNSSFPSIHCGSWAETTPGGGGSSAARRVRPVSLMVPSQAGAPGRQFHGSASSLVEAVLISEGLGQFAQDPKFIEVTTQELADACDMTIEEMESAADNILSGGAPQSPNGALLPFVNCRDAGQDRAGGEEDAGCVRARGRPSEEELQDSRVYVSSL

[26] = molecular target: Beta-3 adrenergic receptor (Macaca mulatta) (UniProt Q28524); assay: Agonist activity at rhesus monkey beta-3 adrenergic receptor expressed in CHO cells assessed as increase in intracellular cAMP accumulation at 10^-10 to 10^-5 M after 30 mins by time-resolved fluorescence assay relative to R-(-)isoproterenol; assay type: functional, cell-based; outline: as §1
[27] = Intrinsic clearance in human liver microsomes; assay type: ADME; conditions: read-out: CLH
[28] = molecular target: Beta-3 adrenergic receptor (Macaca mulatta, UniProt Q28524); assay: Agonist activity at rhesus monkey beta-3 adrenergic receptor expressed in CHO cells assessed as increase in intracellular cAMP accumulation after 30 mins by time-resolved fluorescence assay; assay type: functional, cell-based; outline: as §1
Rattus norvegicus [29] = assay: Reduction of micturition pressure in iv dosed acetic acid-induced Sprague-Dawley rat bladder hyperactivity model administered as 1 to 2 hrs infusion; assay type: functional, organism-based
[30] = Apparent permeability in MDCK2 cells; assay type: ADME, cell-based, Canis lupus familiaris, MDCK-II; conditions: dog, MDCK
[31] = molecular target: Sodium-dependent serotonin transporter (Homo sapiens, UniProt P31645); assay: Inhibition of human SERT expressed in HEK293 cells incubated for 30 mins prior to fluorescent substrate addition measured after 30 mins by fluorescent dye uptake assay; assay type: cell-based
Outline: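 HEK293 stably expressing human SERT, 20000 cells/well plated overnight at 37 °C, then in HBSS with 20 mM HEPES and 0.1% BSA. Compound added from 100× DMSO stock, 30 min at 37 °C, then fluorescent transporter substrate for 30 more min. Fluorescence read at 440/520 nm, normalized to DMSO (0%) and 10 μM fluoxetine (100%), four-parameter fit for IC50.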

[32] = Fraction unbound in Beagle dog plasma at 1 mg/kg, iv and 2 mg/kg, po; assay type: ADME, organism-based, Canis lupus familiaris
[33] = molecular target: Beta-1 adrenergic receptor (Homo sapiens, UniProt P08588); assay: Displacement of [125I]-cyanopindolol from recombinant human beta-1 adrenergic receptor expressed in CHO cell membranes after 1 hr by scintillation counting analysis
Plasma [34] = assay: Unbound plasma concentration in acetic acid-induced Sprague-Dawley rat bladder hyperactivity model at 3 mg/kg, iv administered as 1 to 2 hrs infusion; assay type: ADME, organism-based; design: dose 3 mg/kg, route intravenous; conditions: in vivo
[35] = molecular target: Sodium channel protein type 5 subunit alpha (Homo sapiens, UniProt Q14524); assay: Inhibition of human NaV1.5
Chain of Sodium channel protein type 5 subunit alpha (Q14524 whole entry): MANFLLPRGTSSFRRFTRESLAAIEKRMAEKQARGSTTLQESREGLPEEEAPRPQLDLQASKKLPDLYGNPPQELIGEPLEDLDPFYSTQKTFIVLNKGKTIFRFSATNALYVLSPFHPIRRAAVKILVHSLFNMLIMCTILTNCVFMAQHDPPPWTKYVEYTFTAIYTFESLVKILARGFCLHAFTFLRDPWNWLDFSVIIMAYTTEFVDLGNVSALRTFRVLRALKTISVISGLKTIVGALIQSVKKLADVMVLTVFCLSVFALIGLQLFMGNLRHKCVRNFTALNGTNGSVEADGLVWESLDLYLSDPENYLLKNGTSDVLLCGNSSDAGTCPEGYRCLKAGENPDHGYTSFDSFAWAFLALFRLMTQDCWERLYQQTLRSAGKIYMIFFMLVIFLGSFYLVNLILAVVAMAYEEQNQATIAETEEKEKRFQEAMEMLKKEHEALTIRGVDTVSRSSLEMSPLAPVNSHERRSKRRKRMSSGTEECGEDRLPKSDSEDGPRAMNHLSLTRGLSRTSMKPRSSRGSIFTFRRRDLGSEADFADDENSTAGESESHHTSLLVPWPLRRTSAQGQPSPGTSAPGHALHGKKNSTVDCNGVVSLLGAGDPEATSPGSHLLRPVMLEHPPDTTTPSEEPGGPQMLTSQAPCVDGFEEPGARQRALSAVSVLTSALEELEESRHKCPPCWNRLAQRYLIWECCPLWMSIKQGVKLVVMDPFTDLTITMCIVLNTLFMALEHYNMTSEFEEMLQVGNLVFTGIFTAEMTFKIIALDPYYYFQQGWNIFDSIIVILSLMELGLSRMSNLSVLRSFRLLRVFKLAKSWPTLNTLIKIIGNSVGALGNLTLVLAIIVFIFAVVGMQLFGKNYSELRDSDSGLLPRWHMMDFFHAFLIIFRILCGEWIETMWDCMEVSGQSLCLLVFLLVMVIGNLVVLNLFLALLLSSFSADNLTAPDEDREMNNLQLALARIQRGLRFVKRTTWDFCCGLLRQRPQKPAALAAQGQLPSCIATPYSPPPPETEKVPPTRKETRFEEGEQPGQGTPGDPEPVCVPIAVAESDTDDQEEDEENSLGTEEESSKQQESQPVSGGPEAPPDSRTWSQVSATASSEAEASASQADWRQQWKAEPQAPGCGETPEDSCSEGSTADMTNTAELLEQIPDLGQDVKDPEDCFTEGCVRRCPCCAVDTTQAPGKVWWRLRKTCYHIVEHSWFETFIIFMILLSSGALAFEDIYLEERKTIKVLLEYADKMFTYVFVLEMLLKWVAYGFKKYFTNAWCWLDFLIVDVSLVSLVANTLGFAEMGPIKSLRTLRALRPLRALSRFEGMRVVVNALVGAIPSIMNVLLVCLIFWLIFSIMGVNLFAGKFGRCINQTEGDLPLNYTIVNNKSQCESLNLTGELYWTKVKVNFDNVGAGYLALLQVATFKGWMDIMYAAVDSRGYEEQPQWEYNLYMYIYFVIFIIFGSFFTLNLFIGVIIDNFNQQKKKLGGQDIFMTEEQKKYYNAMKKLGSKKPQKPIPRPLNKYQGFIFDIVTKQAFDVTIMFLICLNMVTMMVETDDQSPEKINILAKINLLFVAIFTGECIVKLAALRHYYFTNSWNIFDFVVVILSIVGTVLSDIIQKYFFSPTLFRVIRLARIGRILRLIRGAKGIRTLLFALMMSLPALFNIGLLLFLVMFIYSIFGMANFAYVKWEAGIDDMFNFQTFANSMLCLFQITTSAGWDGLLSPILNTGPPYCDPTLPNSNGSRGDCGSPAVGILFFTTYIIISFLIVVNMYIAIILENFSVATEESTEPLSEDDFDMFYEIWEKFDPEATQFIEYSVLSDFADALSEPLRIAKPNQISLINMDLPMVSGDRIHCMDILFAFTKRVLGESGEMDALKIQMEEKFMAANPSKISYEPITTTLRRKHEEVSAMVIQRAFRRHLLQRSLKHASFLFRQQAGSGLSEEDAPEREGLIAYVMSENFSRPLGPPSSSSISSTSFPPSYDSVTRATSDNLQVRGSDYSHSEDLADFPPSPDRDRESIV

[36] = Intrinsic clearance in dog liver microsomes; assay type: ADME, Canis lupus familiaris; conditions: read-out: CLH
[37] = Half life in rhesus monkey at 3 mg/kg, iv; assay type: ADME, organism-based, Macaca mulatta; design: dose 3 mg/kg, route intravenous; conditions: in vivo
[38] = Oral bioavailability in rhesus monkey at 10 mg/kg; assay type: ADME, organism-based, Macaca mulatta; conditions: in vivo
[39] = Fraction unbound in Sprague-Dawley rat plasma at 3 mg/kg, iv; assay type: ADME, organism-based; design: dose 3 mg/kg, route intravenous
[40] = Plasma clearance in rhesus monkey at 3 mg/kg, iv; assay type: ADME, organism-based, Macaca mulatta; design: dose 3 mg/kg, route intravenous
[41] = Half life in Sprague-Dawley rat at 3 mg/kg, iv; assay type: ADME, organism-based; design: dose 3 mg/kg, route intravenous; conditions: in vivo
[42] = Plasma clearance in Sprague-Dawley rat at 3 mg/kg, iv; assay type: ADME, organism-based; design: dose 3 mg/kg, route intravenous
[43] = Plasma clearance in Beagle dog at 3 mg/kg, iv; assay type: ADME, organism-based, Canis lupus familiaris; design: dose 3 mg/kg, route intravenous
[44] = Half life in Beagle dog at 3 mg/kg, iv; assay type: ADME, organism-based, Canis lupus familiaris; design: dose 3 mg/kg, route intravenous; conditions: in vivo
[45] = Fraction unbound in Beagle dog plasma at 3 mg/kg, iv; assay type: ADME, organism-based, Canis lupus familiaris; design: dose 3 mg/kg, route intravenous
[46] = Fraction unbound in rhesus monkey plasma at 3 mg/kg, iv; assay type: ADME, organism-based, Macaca mulatta; design: dose 3 mg/kg, route intravenous

O=C(Nc1ccc(C[C@@H]2CC[C@H]([C@H](O)c3cccnc3)N2)cc1)[C@@H]1CCc2scnc21
EC50 [1]: 1.36 nM | CLint scaled [2]: < 15 mL/min/kg | bioavailability [3]: 41% | IC50 [4]: > 20000 nM | Activity [5]: 82% | clearance [6]: 27 mL/min/kg | Cp(f) (Plasma [7]): 1170 nM | Activity [8]: 89% | Activity [9]: 103% | logD [10]: 0.9 | Cp(f) (Plasma [11]): 90 nM | Activity (Rattus norvegicus [12]): 59% | clearance [13]: 33 mL/min/kg | IC50 (Cytochrome P450 2C9): > 100000 nM | CLint scaled [14]: 205 mL/min/kg | IC50 (Cytochrome P450 3A4): > 100000 nM | IC50 (Cytochrome P450 2D6): 78800 nM | half-life [15]: 6 h | fraction unbound [16]: 1 | EC50 [17]: 27.6 nM | clearance [18]: 36 mL/min/kg | bioavailability [19]: 67% | bioavailability [20]: 8% | EC50 [21]: 5 nM | fraction unbound [22]: 0.19 | half-life [23]: 2 h | half-life [24]: 2 h | IC50 [25]: > 30000 nM | Activity [26]: 98% | CLint scaled [27]: < 10 mL/min/kg | EC50 [28]: 2 nM | Activity (Rattus norvegicus [29]): Dose-dependent effect | Papp [30]: 13 ×10⁻⁶ cm/s | IC50 [31]: 422 nM | fraction unbound [32]: 0.7 | IC50 [33]: > 20000 nM | Cp(f) (Plasma [34]): 260 nM | IC50 [35]: > 30000 nM | CLint scaled [36]: < 10 mL/min/kg

O=S(=O)(Nc1ccc(CCNC[C@H](O)c2cccnc2)cc1)c1ccc(-c2nc(-c3ccc(C(F)(F)F)cc3)cs2)cc1
half-life [37]: 9 h | bioavailability [38]: 4% | logD [10]: 4.6 | fraction unbound [39]: 0.02 | clearance [40]: 19 mL/min/kg | half-life [41]: 8 h | clearance [42]: 62 mL/min/kg | clearance [43]: 20 mL/min/kg | half-life [44]: 14 h | fraction unbound [45]: 0.02 | fraction unbound [46]: 0.02
